From ChEMBL document CHEMBL3853290, “Sesquiterpenoids Isolated from Two Species of the Asteriscus Alliance” (J Nat Prod, 2016)

How the values were obtained:
Assay type in all cases: functional, cell-based
[1] = (§1) Cytotoxicity against human MOLT3 cells assessed as cell growth inhibition after 72 hrs by MTT assay; conditions: MOLT-3, 72 h
In short: (§2)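 Cells from DSMZ, grown in RPMI 1640 with 2 mM L-glutamine and 10% heat-inactivated FBS. 1 × 10^4 exponentially growing cells per well exposed to a range of compound concentrations. MTT (0.5 mg/mL) added, 4 h at 37 °C, then 10% SDS in 0.05 M HCl overnight at room temperature in the dark. Absorbance read at 570 nm. IC50 from nonlinear regression, means ± SE of ≥3 independent experiments in triplicate. Etoposide as positive control.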

[2] = Cytotoxicity against human HL60 cells assessed as cell growth inhibition after 72 hrs by MTT assay; conditions: HL-60, 72 h; in short: as §2
MOLT-3 = assay: as §1; in short: as §2

Row | Structure (SMILES) | IC50 [1] | IC50 [2] | growth inhibition (GI) (MOLT-3)
1 | COc1cc([C@@H]2c3cc4c(cc3[C@@H](O[C@@H]3O[C@@H]5CO[C@@H](C)O[C@H]5[C@H](O)[C@H]3O)[C@H]3COC(=O)[C@H]23)OCO4)cc(OC)c1O [ETOPOSIDE] | 0.7 µM | 0.5 µM | –
2 | CC1(C)C[C@@H]2C(=O)[C@](C)(O)/C=C\C[C@@H]3C(=O)O[C@H]1[C@@H]32 | > 10 µM | > 10 µM | –
3 | CC1(C)/C=C\C(=O)[C@@]2(C)O[C@H]2CCC2=C[C@@H]1OC2=O | 4.1 µM | 5.4 µM | Dose-dependent effect
4 | C[C@@H]1C(=O)/C=C\C(C)(C)[C@@H]2C=C(CC[C@@H]1O)C(=O)O2 | > 10 µM | > 10 µM | –
5 | CCO[C@H]1CCC2=C[C@H](OC2=O)C(C)(C)/C=C\C(=O)[C@H]1C | > 10 µM | > 10 µM | –
6 | C/C1=C/CC[C@]23O[C@H]2[C@H](OC3=O)C(C)(C)/C=C/C1=O | > 10 µM | > 10 µM | –
